According to ChEMBL document CHEMBL1255409, “In vitro activity of ceftaroline against 623 diverse strains of anaerobic bacteria” (2010):
Converted amounts (≈) assume the structure as drawn.

Assays:
Type in all cases: functional
Clostridium tertium = experiment: Antimicrobial activity against Clostridium tertium under anaerobic conditions after 44 hrs by CLSI-M11-47 protocol based agar dilution method
Procedure, shortened: (§1)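 Reference agar dilution per CLSI M11-A7 with plates made on test day. Clinical isolates were stored at −70°C in 20% skim milk, subcultured twice, and 48-h cell paste was suspended in brucella broth to 0.5 McFarland. About 10^5 CFU/spot was applied with a Steers replicator. Plates were incubated 44 h at 37°C anaerobically. MIC was the lowest concentration giving complete inhibition or marked growth reduction versus the drug-free control.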

Prevotella corporis = experiment: Antimicrobial activity against Prevotella corporis under anaerobic conditions after 44 hrs by CLSI-M11-47 protocol based agar dilution method
Procedure, shortened: (§2)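 Clinical isolates were stored at −70°C in 20% skim milk and identified phenotypically or by partial 16S rRNA sequencing. Each strain was subcultured twice from frozen stock. Cell paste from 48-h cultures was suspended in brucella broth to a 0.5 McFarland standard. About 10^5 CFU per spot were applied by Steers replicator to agar dilution plates prepared on the day of testing. Plates were incubated 44 h at 37°C in an anaerobic chamber. MIC was taken as the lowest concentration giving complete inhibition or marked reduction of growth versus the drug-free control.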

Clostridium baratii = experiment: Antimicrobial activity against Clostridium baratii under anaerobic conditions after 44 hrs by CLSI-M11-47 protocol based agar dilution method
Clostridium aldenense = experiment: Antimicrobial activity against Clostridium aldenense under anaerobic conditions after 44 hrs by CLSI-M11-47 protocol based agar dilution method; conditions: Enterocloster aldenensis; procedure, shortened: as §1
Prevotella intermedia = experiment: Antimicrobial activity against Prevotella intermedia under anaerobic conditions after 44 hrs by CLSI-M11-47 protocol based agar dilution method; procedure, shortened: as §2
[1] = test system: Fusobacterium necrophorum; experiment: Antimicrobial activity against Fusobacterium necrophorum under anaerobic conditions after 44 hrs by CLSI-M11-47 protocol based agar dilution method; procedure, shortened: as §1
Anaerococcus prevotii = experiment: Antimicrobial activity against Anaerococcus prevotii under anaerobic conditions after 44 hrs by CLSI-M11-47 protocol based agar dilution method; procedure, shortened: as §1
Actinomyces turicensis = experiment: Antimicrobial activity against Actinomyces turicensis under anaerobic conditions after 44 hrs by CLSI-M11-47 protocol based agar dilution method; conditions: Schaalia turicensis; procedure, shortened: as §1
Clostridium hathewayi = experiment: Antimicrobial activity against Clostridium hathewayi under anaerobic conditions after 44 hrs by CLSI-M11-47 protocol based agar dilution method; conditions: Hungatella hathewayi; procedure, shortened: as §1
Prevotella bergensis = experiment: Antimicrobial activity against Prevotella bergensis under anaerobic conditions after 44 hrs by CLSI-M11-47 protocol based agar dilution method; conditions: Hallella bergensis; procedure, shortened: as §2
Mogibacterium timidum = experiment: Antimicrobial activity against Mogibacterium timidum under anaerobic conditions after 44 hrs by CLSI-M11-47 protocol based agar dilution method; procedure, shortened: as §2
Clostridium glycolicum = experiment: Antimicrobial activity against Clostridium glycolicum under anaerobic conditions after 44 hrs by CLSI-M11-47 protocol based agar dilution method; conditions: Terrisporobacter glycolicus; procedure, shortened: as §1
[2] = test system: Peptostreptococcus stomatis; experiment: Antimicrobial activity against Peptostreptococcus stomatis under anaerobic conditions after 44 hrs by CLSI-M11-47 protocol based agar dilution method; procedure, shortened: as §2
Clostridium citroniae = experiment: Antimicrobial activity against Clostridium citroniae under anaerobic conditions after 44 hrs by CLSI-M11-47 protocol based agar dilution method; conditions: Enterocloster citroniae; procedure, shortened: as §1
[3] = test system: Peptoniphilus asaccharolyticus; experiment: Antimicrobial activity against Peptoniphilus asaccharolyticus under anaerobic conditions after 44 hrs by CLSI-M11-47 protocol based agar dilution method; procedure, shortened: as §2
Prevotella tannerae = experiment: Antimicrobial activity against Prevotella tannerae under anaerobic conditions after 44 hrs by CLSI-M11-47 protocol based agar dilution method; conditions: Alloprevotella tannerae; procedure, shortened: as §2
Eubacterium cylindroides = experiment: Antimicrobial activity against Eubacterium cylindroides under anaerobic conditions after 44 hrs by CLSI-M11-47 protocol based agar dilution method; conditions: Faecalitalea cylindroides; procedure, shortened: as §1
Anaerococcus murdochii = experiment: Antimicrobial activity against Anaerococcus murdochii under anaerobic conditions after 44 hrs by CLSI-M11-47 protocol based agar dilution method; procedure, shortened: as §1
Lacticaseibacillus casei = experiment: Antimicrobial activity against Lactobacillus casei under anaerobic conditions after 44 hrs by CLSI-M11-47 protocol based agar dilution method; procedure, shortened: as §2
[4] = test system: Enterocloster clostridioformis; experiment: Antimicrobial activity against Clostridium clostridioforme under anaerobic conditions after 44 hrs by CLSI-M11-47 protocol based agar dilution method; procedure, shortened: as §1
Bacteroides ovatus = experiment: Antimicrobial activity against Bacteroides ovatus under anaerobic conditions after 44 hrs by CLSI-M11-47 protocol based agar dilution method; procedure, shortened: as §1
Fusobacterium varium = experiment: Antimicrobial activity against Fusobacterium varium under anaerobic conditions after 44 hrs by CLSI-M11-47 protocol based agar dilution method; procedure, shortened: as §2
Atopobium parvulum = experiment: Antimicrobial activity against Atopobium parvulum under anaerobic conditions after 44 hrs by CLSI-M11-47 protocol based agar dilution method; conditions: Lancefieldella parvula; procedure, shortened: as §1
Propionibacterium avidum = experiment: Antimicrobial activity against Propionibacterium avidum under anaerobic conditions after 44 hrs by CLSI-M11-47 protocol based agar dilution method; conditions: Cutibacterium avidum; procedure, shortened: as §2
Eggerthella lenta = experiment: Antimicrobial activity against Eggerthella lenta under anaerobic conditions after 44 hrs by CLSI-M11-47 protocol based agar dilution method; procedure, shortened: as §1
[5] = test system: Porphyromonas asaccharolytica; experiment: Antimicrobial activity against Porphyromonas asaccharolyticus under anaerobic conditions after 44 hrs by CLSI-M11-47 protocol based agar dilution method; procedure, shortened: as §2
Collinsella aerofaciens = experiment: Antimicrobial activity against Colinsella aerofaciens under anaerobic conditions after 44 hrs by CLSI-M11-47 protocol based agar dilution method; procedure, shortened: as §1
Finegoldia magna = experiment: Antimicrobial activity against Finegoldia magna under anaerobic conditions after 44 hrs by CLSI-M11-47 protocol based agar dilution method; procedure, shortened: as §1
[6] = test system: Anaerococcus lactolyticus; experiment: Antimicrobial activity against Anaerococcus lactolyticus under anaerobic conditions after 44 hrs by CLSI-M11-47 protocol based agar dilution method; procedure, shortened: as §1
Parabacteroides merdae = experiment: Antimicrobial activity against Bacteroides merdae under anaerobic conditions after 44 hrs by CLSI-M11-47 protocol based agar dilution method; procedure, shortened: as §1
Clostridium bolteae = experiment: Antimicrobial activity against Clostridium bolteae under anaerobic conditions after 44 hrs by CLSI-M11-47 protocol based agar dilution method; conditions: Enterocloster bolteae; procedure, shortened: as §1
Clostridium perfringens = experiment: Antimicrobial activity against Clostridium perfringens under anaerobic conditions after 44 hrs by CLSI-M11-47 protocol based agar dilution method

Q: Which MIC50 (Clostridium tertium) does the source give for `CCC[C@@H]1C[C@@H](C(=O)N[C@@H]([C@H]2O[C@H](SC)[C@H](O)[C@@H](O)[C@H]2O)[C@H](C)Cl)N(C)C1` [CLINDAMYCIN] here?
A: The MIC50 was 2 mg/L (≈ 4.71 µM).

Q: And the MIC90 (Clostridium tertium)?
A: The MIC90 was 128 mg/L (≈ 301 µM).

Q: What about the MIC50 (Prevotella corporis) of the same compound?
A: Its MIC50 is at most 0.03 mg/L.

Q: What about the MIC90 (Prevotella corporis) of the same compound?
A: The MIC90 was 128 mg/L (≈ 301 µM).

Q: And the MIC50 (Clostridium baratii)?
A: Its MIC50 is 2 mg/L (≈ 4.71 µM).

Q: And the MIC90 (Clostridium baratii)?
A: Its MIC90 is 128 mg/L (≈ 301 µM).

Q: And the MIC50 (Clostridium aldenense)?
A: Its MIC50 is 0.5 mg/L (≈ 1.18 µM).

Q: And the MIC90 (Clostridium aldenense)?
A: Its MIC90 is 2 mg/L (≈ 4.71 µM).

Q: What about the MIC50 (Prevotella intermedia) of the same compound?
A: Its MIC50 is at most 0.03 mg/L.

Q: What about the MIC90 (Prevotella intermedia) of the same compound?
A: The MIC90 was 16 mg/L (≈ 37.6 µM).

Q: And the MIC50 [1]?
A: The MIC50 was at most 0.03 mg/L.

Q: And the MIC90 [1]?
A: Its MIC90 is 0.06 mg/L (≈ 0.141 µM).

Q: And the MIC50 (Anaerococcus prevotii)?
A: The MIC50 was 0.5 mg/L (≈ 1.18 µM).

Q: What about the MIC90 (Anaerococcus prevotii) of the same compound?
A: Its MIC90 is 128 mg/L (≈ 301 µM).

Q: What about the MIC50 (Actinomyces turicensis) of the same compound?
A: The MIC50 was 0.06 mg/L (≈ 0.141 µM).

Q: What about the MIC90 (Actinomyces turicensis) of the same compound?
A: Its MIC90 is 128 mg/L (≈ 301 µM).

Q: And the MIC50 (Clostridium hathewayi)?
A: Its MIC50 is 0.5 mg/L (≈ 1.18 µM).

Q: What about the MIC90 (Clostridium hathewayi) of the same compound?
A: Its MIC90 is 2 mg/L (≈ 4.71 µM).

Q: What about the MIC50 (Prevotella bergensis) of the same compound?
A: The MIC50 was at most 0.03 mg/L.

Q: And the MIC90 (Prevotella bergensis)?
A: The MIC90 was 128 mg/L (≈ 301 µM).

Q: And the MIC50 (Mogibacterium timidum)?
A: Its MIC50 is 0.06 mg/L (≈ 0.141 µM).

Q: What about the MIC90 (Mogibacterium timidum) of the same compound?
A: Its MIC90 is 2 mg/L (≈ 4.71 µM).

Q: And the MIC50 (Clostridium glycolicum)?
A: Its MIC50 is 2 mg/L (≈ 4.71 µM).

Q: And the MIC90 (Clostridium glycolicum)?
A: The MIC90 was 128 mg/L (≈ 301 µM).

Q: What about the MIC50 [2] of the same compound?
A: The MIC50 was at most 0.03 mg/L.

Q: What about the MIC90 [2] of the same compound?
A: Its MIC90 is 0.25 mg/L (≈ 0.588 µM).

Q: And the MIC50 (Clostridium citroniae)?
A: Its MIC50 is 0.5 mg/L (≈ 1.18 µM).

Q: And the MIC90 (Clostridium citroniae)?
A: Its MIC90 is 2 mg/L (≈ 4.71 µM).

Q: What about the MIC50 [3] of the same compound?
A: The MIC50 was 0.125 mg/L (≈ 0.294 µM).

Q: What about the MIC90 [3] of the same compound?
A: Its MIC90 is over 128 mg/L.

Q: What about the MIC50 (Prevotella tannerae) of the same compound?
A: Its MIC50 is at most 0.03 mg/L.

Q: And the MIC90 (Prevotella tannerae)?
A: The MIC90 was 128 mg/L (≈ 301 µM).

Q: And the MIC50 (Eubacterium cylindroides)?
A: The MIC50 was 0.06 mg/L (≈ 0.141 µM).

Q: And the MIC90 (Eubacterium cylindroides)?
A: Its MIC90 is 2 mg/L (≈ 4.71 µM).

Q: What about the MIC50 (Anaerococcus murdochii) of the same compound?
A: The MIC50 was 0.125 mg/L (≈ 0.294 µM).

Q: And the MIC90 (Anaerococcus murdochii)?
A: The MIC90 was 64 mg/L (≈ 151 µM).

Q: What about the MIC50 (Lacticaseibacillus casei) of the same compound?
A: Its MIC50 is 1 mg/L (≈ 2.35 µM).

Q: What about the MIC90 (Lacticaseibacillus casei) of the same compound?
A: Its MIC90 is 2 mg/L (≈ 4.71 µM).

Q: What about the MIC50 [4] of the same compound?
A: Its MIC50 is 0.5 mg/L (≈ 1.18 µM).

Q: And the MIC90 [4]?
A: Its MIC90 is 2 mg/L (≈ 4.71 µM).

Q: What about the MIC50 (Bacteroides ovatus) of the same compound?
A: Its MIC50 is 4 mg/L (≈ 9.41 µM).

Q: And the MIC90 (Bacteroides ovatus)?
A: The MIC90 was over 128 mg/L.

Q: What about the MIC50 (Fusobacterium varium) of the same compound?
A: Its MIC50 is 2 mg/L (≈ 4.71 µM).

Q: What about the MIC90 (Fusobacterium varium) of the same compound?
A: Its MIC90 is 4 mg/L (≈ 9.41 µM).

Q: And the MIC50 (Atopobium parvulum)?
A: Its MIC50 is 0.06 mg/L (≈ 0.141 µM).

Q: And the MIC90 (Atopobium parvulum)?
A: Its MIC90 is 2 mg/L (≈ 4.71 µM).

Q: What about the MIC50 (Propionibacterium avidum) of the same compound?
A: Its MIC50 is 0.25 mg/L (≈ 0.588 µM).

Q: What about the MIC90 (Propionibacterium avidum) of the same compound?
A: Its MIC90 is 0.25 mg/L (≈ 0.588 µM).

Q: What about the MIC50 (Eggerthella lenta) of the same compound?
A: The MIC50 was 0.5 mg/L (≈ 1.18 µM).

Q: What about the MIC90 (Eggerthella lenta) of the same compound?
A: The MIC90 was 2 mg/L (≈ 4.71 µM).

Q: And the MIC50 [5]?
A: Its MIC50 is at most 0.03 mg/L.

Q: What about the MIC90 [5] of the same compound?
A: The MIC90 was over 128 mg/L.

Q: What about the MIC50 (Collinsella aerofaciens) of the same compound?
A: Its MIC50 is 0.06 mg/L (≈ 0.141 µM).

Q: And the MIC90 (Collinsella aerofaciens)?
A: The MIC90 was 2 mg/L (≈ 4.71 µM).

Q: And the MIC50 (Finegoldia magna)?
A: The MIC50 was 2 mg/L (≈ 4.71 µM).

Q: What about the MIC90 (Finegoldia magna) of the same compound?
A: Its MIC90 is over 128 mg/L.

Q: And the MIC50 [6]?
A: The MIC50 was 0.125 mg/L (≈ 0.294 µM).

Q: And the MIC90 [6]?
A: The MIC90 was 64 mg/L (≈ 151 µM).

Q: And the MIC50 (Parabacteroides merdae)?
A: Its MIC50 is 4 mg/L (≈ 9.41 µM).

Q: And the MIC90 (Parabacteroides merdae)?
A: The MIC90 was over 128 mg/L.

Q: What about the MIC50 (Clostridium bolteae) of the same compound?
A: Its MIC50 is 0.5 mg/L (≈ 1.18 µM).

Q: And the MIC90 (Clostridium bolteae)?
A: The MIC90 was 2 mg/L (≈ 4.71 µM).

Q: And the MIC50 (Clostridium perfringens)?
A: Its MIC50 is 0.25 mg/L (≈ 0.588 µM).

Q: And the MIC90 (Clostridium perfringens)?
A: Its MIC90 is 1 mg/L (≈ 2.35 µM).
